{"data": "Assay results gathered from unrelated publications", "target": "Phosphatidylinositol 4,5-bisphosphate 3-kinase catalytic subunit delta isoform (PIK3CD, Homo sapiens, UniProt O00329)", "Sequence (O00329 1-1044, as in one of the studies)": "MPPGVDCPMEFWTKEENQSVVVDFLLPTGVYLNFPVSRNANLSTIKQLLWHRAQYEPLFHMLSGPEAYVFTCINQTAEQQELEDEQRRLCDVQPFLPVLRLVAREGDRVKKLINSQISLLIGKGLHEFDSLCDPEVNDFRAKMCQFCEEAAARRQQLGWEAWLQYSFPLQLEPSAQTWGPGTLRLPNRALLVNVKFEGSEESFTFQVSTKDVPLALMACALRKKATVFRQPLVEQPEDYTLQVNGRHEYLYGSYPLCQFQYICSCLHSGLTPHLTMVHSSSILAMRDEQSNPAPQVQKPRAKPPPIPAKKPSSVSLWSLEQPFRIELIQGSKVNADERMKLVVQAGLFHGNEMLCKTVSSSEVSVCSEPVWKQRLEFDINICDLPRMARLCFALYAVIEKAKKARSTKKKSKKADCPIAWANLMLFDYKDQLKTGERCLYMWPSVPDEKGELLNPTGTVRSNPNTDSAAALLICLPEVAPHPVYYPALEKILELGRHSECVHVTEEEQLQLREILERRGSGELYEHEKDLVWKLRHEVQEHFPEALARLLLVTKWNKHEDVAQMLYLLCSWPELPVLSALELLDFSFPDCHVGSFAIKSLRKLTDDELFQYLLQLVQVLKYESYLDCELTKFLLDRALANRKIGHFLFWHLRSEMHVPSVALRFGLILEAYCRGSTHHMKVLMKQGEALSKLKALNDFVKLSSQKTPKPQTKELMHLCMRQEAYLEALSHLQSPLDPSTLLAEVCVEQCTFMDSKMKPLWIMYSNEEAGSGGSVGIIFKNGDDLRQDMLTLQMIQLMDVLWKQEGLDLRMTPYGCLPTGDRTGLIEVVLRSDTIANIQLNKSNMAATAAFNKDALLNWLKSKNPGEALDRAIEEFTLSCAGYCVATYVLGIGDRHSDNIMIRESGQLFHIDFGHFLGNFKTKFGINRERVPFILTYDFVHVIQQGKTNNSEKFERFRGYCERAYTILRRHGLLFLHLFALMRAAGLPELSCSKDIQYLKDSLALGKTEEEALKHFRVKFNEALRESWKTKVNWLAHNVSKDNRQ", "note": "Compare with care: the assays were run in different laboratories."}
{"SMILES": "Cc1cnc(Nc2ccc(C(=O)N3CCC(N4CCCC4)CC3)cc2)nc1-c1cc2ccccc2s1", "effect on": "binding", "method": "competition with immobilised ligand", "tested at": "1 µM", "remaining binding [%]": 90}
{"SMILES": "N[C@H]1CCN(c2nccc(-c3cnn4ncccc34)n2)C1", "effect on": "binding", "tested at": "1 µM", "remaining binding [%]": 100}
{"SMILES": "C[C@@H](c1ccc(-n2cnc3c(N)ncnc32)cc1)N1CCc2nn(C)c(Cc3ccccc3)c2C1=O", "effect on": "binding", "method": "competition with immobilised ligand", "tested at": "0.1 µM", "remaining binding [%]": 61}
{"SMILES": "O=C(c1ccc(Nc2nccc(-c3cc4ccccc4s3)n2)cc1)N1CCC(N2CCCC2)CC1", "effect on": "binding", "method": "competition with immobilised ligand", "tested at": "1 µM", "remaining binding [%]": 41}
{"SMILES": "C[C@H]1CCN(c2nccc(-c3cnn4ncccc34)n2)C1", "effect on": "binding", "tested at": "1 µM", "remaining binding [%]": 100}
{"SMILES": "O=C(Nc1c[nH]nc1C(=O)NC1CCNCC1)c1cc(F)cc(F)c1", "effect on": "binding", "method": "competition with immobilised ligand", "tested at": "1 µM", "remaining binding [%]": 100}
{"SMILES": "CN(C)c1ncc(F)c(-c2cnn3ncccc23)n1", "effect on": "binding", "tested at": "1 µM", "remaining binding [%]": 98}
{"SMILES": "CCN1CCN(Cc2ccc(C(=O)Nc3ccc(C)c(Oc4ccc5c(c4)CC(=O)N5)c3)cc2C(F)(F)F)CC1", "effect on": "binding", "method": "competition with immobilised ligand", "tested at": "1 µM", "remaining binding [%]": 100}
{"SMILES": "Cc1nc(N2CC[C@@H](O)C2)ncc1-c1cc(C(F)(F)F)cc2[nH]ncc12", "effect on": "cell-free assay", "method": "competition with immobilised ligand", "tested at": "1 µM", "remaining binding [%]": 72}
{"SMILES": "COc1ccnn2ncc(-c3ccnc(N(C)C)n3)c12", "effect on": "binding", "tested at": "1 µM", "remaining binding [%]": 68}
{"SMILES": "CCOCCn1cc(C(=O)Nc2ccc(-n3nc(-c4cccnc4)cc3C(F)(F)F)cn2)ccc1=O", "effect on": "cell-free assay", "method": "competition with immobilised ligand", "tested at": "1 µM", "remaining binding [%]": 100}
{"SMILES": "COc1ncc2cc3ccccc3nc2c1C#N", "effect on": "cell-free assay", "method": "competition with immobilised ligand", "tested at": "5 µM", "remaining binding [%]": 98}
{"SMILES": "Cc1cc(-n2nc(Cc3cc(F)cc(C(F)(F)F)c3)nc2C)ccc1C(N)=O", "effect on": "cell-free assay", "method": "competition with immobilised ligand", "tested at": "1 µM", "remaining binding [%]": 52}
{"SMILES": "O=C(c1ccc(Nc2ncc(Cl)c(-c3cc4ccccc4s3)n2)cc1)N1CCC(N2CCCC2)CC1", "effect on": "binding", "method": "competition with immobilised ligand", "tested at": "1 µM", "remaining binding [%]": 71}
{"SMILES": "CNC(=O)Nc1ccc2c(c1)[C@@]1(CC2)OC(=O)N(CC(=O)N(Cc2ccc(F)cc2)[C@@H](C)C(F)(F)F)C1=O", "effect on": "cell-free assay", "method": "competition with immobilised ligand", "tested at": "1 µM", "remaining binding [%]": 100}
{"SMILES": "COc1cnc(Nc2cccc(S(N)(=O)=O)c2)nc1N1CCN(c2ccccc2)C(=O)C1", "effect on": "binding", "method": "competition with immobilised ligand", "tested at": "1 µM", "remaining binding [%]": 47}
{"SMILES": "O=C1NC(c2ccccn2)Sc2ccccc21 (centres unmarked)", "effect on": "cell-free assay", "method": "competition with immobilised ligand", "tested at": "1 µM", "remaining binding [%]": 51}
{"SMILES": "Cc1cnn2ncc(-c3ccnc(N(C)C)n3)c2c1", "effect on": "binding", "tested at": "1 µM", "remaining binding [%]": 100}
{"SMILES": "COc1ccc2c(c1)O[C@@H](c1ccc(OC)c(OC)c1)C[C@H]2NC(=O)C1(c2ccc3c(c2)OC(F)(F)O3)CC1", "effect on": "cell-free assay", "method": "competition with immobilised ligand", "tested at": "1 µM", "remaining binding [%]": 97}
{"SMILES": "c1cnn2ncc(-c3ccnc(N4CCC45COC5)n3)c2c1", "effect on": "binding", "tested at": "1 µM", "remaining binding [%]": 69}
